Reference: ChEMBL document CHEMBL4428027, “3-Hydroxypyrimidine-2,4-diones as Selective Active Site Inhibitors of HIV Reverse Transcriptase-Associated RNase H: Design, Synthesis, and Biochemical Evaluations” (J Med Chem, 2016)

Legend:
[1] = target: T1, Human immunodeficiency virus type 1 reverse transcriptase (Human immunodeficiency virus 1, UniProt Q72547); assay: Inhibition of RNase H activity of full length recombinant HIV1 reverse transcriptase assessed as reduction in nonspecific internal cleavage using HTS1 substrate; details: read-out: IC50
Procedure, shortened: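 Recombinant p66/p51 RT heterodimer. Fluorescent RNA/DNA duplex substrate HTS-1 measures internal cleavage. IC50 is the mean of at least three independent experiments.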

[2] = target: T1, Human immunodeficiency virus type 1 reverse transcriptase; assay: Inhibition of RNase H activity of full length recombinant HIV1 reverse transcriptase assessed as reduction in DNA 3'-end cleavage using HTS2 substrate
Procedure, shortened: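 Recombinant p66/p51 RT heterodimer. Fluorescent RNA/DNA duplex substrate HTS-2 reports DNA 3′-end-directed (polymerase-dependent) cleavage. IC50 is the mean of at least three independent experiments.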

[3] = target: T1, Human immunodeficiency virus type 1 reverse transcriptase; assay: Inhibition of RNase H activity of full length recombinant HIV1 reverse transcriptase assessed as reduction in RNA 5'-end directed cleavage using HTS3 substrate
[4] = target: T1, Human immunodeficiency virus type 1 reverse transcriptase; assay: Inhibition of re-constituted HIV1 reverse transcriptase RNase H domain fragment
Procedure, shortened: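 Secondary check using a catalytically active, isolated HIV RNase H domain fragment (reconstituted) with duplex substrate HTS-1.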

[5] = target: T1, Human immunodeficiency virus type 1 reverse transcriptase; assay: Inhibition of polymerase activity of HIV1 reverse transcriptase using poly(rA)-oligo(dT)16 and [3H]-TTP incubated for 20 mins by liquid scintillation spectrometry
Procedure, shortened: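 Reaction mix: 10 µM [3H]-TTP, 40 nM poly(rA)-oligo(dT)16, 50 mM Tris-HCl pH 7.4 (37°C), 60 mM KCl, 5 mM MgCl2. Started with 10 nM RT; 20 min at 37°C. Quenched in ice-cold 10% TCA with 20 mM sodium pyrophosphate, then glass-fibre filtered and washed with TCA and ethanol. Label incorporation read by liquid scintillation.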

[6] = Toxicity against human HeLa P4/R5 cells; format: cell-based
[7] = target: Human immunodeficiency virus type 1 integrase (Human immunodeficiency virus 1, UniProt Q7ZJM1); assay: Inhibition of HIV integrase pre-incubated for 10 mins before addition of oligo-5'-biotin ATGTGGAAAATCTCTAGCA annealed with ACTGCTAGAGATTTTCCACAT 3'-Cy5) substrate
Sequence of Human immunodeficiency virus type 1 integrase (Q7ZJM1 whole entry): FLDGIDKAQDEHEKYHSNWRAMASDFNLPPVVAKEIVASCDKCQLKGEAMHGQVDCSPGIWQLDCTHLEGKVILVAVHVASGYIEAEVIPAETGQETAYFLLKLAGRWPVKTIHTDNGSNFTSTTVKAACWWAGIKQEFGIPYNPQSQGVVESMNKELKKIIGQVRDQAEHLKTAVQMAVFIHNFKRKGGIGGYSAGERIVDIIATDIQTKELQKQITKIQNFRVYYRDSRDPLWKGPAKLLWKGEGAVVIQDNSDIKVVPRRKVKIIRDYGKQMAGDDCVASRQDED

| SMILES | IC50 [1] [µM] | IC50 ([2]; read-out: IC50) [µM] | IC50 ([3]; read-out: IC50) [µM] | IC50 ([4]; read-out: IC50) [µM] | IC50 ([5]; read-out: IC50) [µM] | CC50 [6] [µM] | IC50 [5] | IC50 [7] [µM] | IC50 [2] | IC50 [3] | IC50 [4] |
| --- | --- | --- | --- | --- | --- | --- | --- | --- | --- | --- | --- |
| COc1ccc(-c2cccc(Nc3cc(=O)n(O)c(=O)n3C)c2)cc1 | 0.5 | 2.6 | 3.1 | 1.1 | 3.6 | 3 |  |  |  |  |  |
| Cn1c(Oc2ccc(-c3ccccc3)cc2)cc(=O)n(O)c1=O | 1.9 | 5.3 | 6 | 2.1 |  | 5 | Not Active |  |  |  |  |
| O=c1nc(Nc2ccc(-c3cnc4ccccc4c3)cc2)c2cccnc2n1O |  |  |  |  |  | 2 |  |  |  |  |  |
| COc1ccccc1-c1cccc(Nc2cc(=O)n(O)c(=O)n2C)c1 | 1.2 | 2.1 | 3.8 | 1 | 6.6 | 6 |  |  |  |  |  |
| Cn1c(Nc2cccc(-c3ccccc3)c2)cc(=O)n(O)c1=O | 0.85 | 3.5 | 3.4 |  |  |  | Not Active | 2.2 |  |  |  |
| COc1ccc(-c2cccc(Oc3cc(=O)n(O)c(=O)n3C)c2)cc1 | 0.4 | 4 | 4.7 | 1.8 |  | 2.5 | Not Active |  |  |  |  |
| Cn1c(Oc2ccccc2-c2ccc(C(F)(F)F)cc2)cc(=O)n(O)c1=O | 3.9 |  | 21 | 5.1 |  | 6 | Not Active |  | Not Active |  |  |
| Cn1c(Oc2cccc(-c3ccccc3)c2)cc(=O)n(O)c1=O | 1 |  | 15 | 3.9 |  | 3 | Not Active |  | Not Active |  |  |
| COc1cccc(OC)c1-c1cccc(Nc2cc(=O)n(O)c(=O)n2C)c1 | 1.9 | 6.9 | 4.5 | 1.2 |  | 8 | Not Active |  |  |  |  |
| Cc1ccc(-c2ccc(Nc3cc(=O)n(O)c(=O)n3C)cc2)cc1 | 2.7 | 6.5 | 6.6 | 1.9 |  | 5 | Not Active |  |  |  |  |
| Cn1c(Oc2cccc(-c3ccc(C(F)(F)F)cc3)c2)cc(=O)n(O)c1=O | 9.5 |  |  |  |  | > 25 | Not Active |  | Not Active | Not Active | Not Active |
| Cn1c(Oc2ccc(-c3ccc(O)cc3)cc2)cc(=O)n(O)c1=O | 2.2 | 15 | 11 |  |  |  | Not Active | 12 |  |  |  |
| COc1ccccc1-c1cccc(Oc2cc(=O)n(O)c(=O)n2C)c1 | 2.5 |  | 13 | 4.4 |  | 6 | Not Active |  | Not Active |  |  |
| COc1cccc(-c2ccccc2Oc2cc(=O)n(O)c(=O)n2C)c1 | 5.7 |  |  | 12 |  | 6 | Not Active |  | Not Active | Not Active |  |
| Cn1c(Oc2cccc(-c3cccc(O)c3)c2)cc(=O)n(O)c1=O | 0.9 | 12 | 4.3 |  |  |  | Not Active | 7.1 |  |  |  |
| Cn1c(Nc2ccc(-c3ccccc3)cc2)cc(=O)n(O)c1=O | 0.8 | 3.5 | 5.1 | 1.7 |  | 6 | Not Active |  |  |  |  |

| SMILES | IC50 [1] [µM] | IC50 ([2]; read-out: IC50) [µM] | IC50 ([3]; read-out: IC50) [µM] | IC50 ([4]; read-out: IC50) [µM] | IC50 ([5]; read-out: IC50) [µM] | CC50 [6] [µM] | IC50 [5] | IC50 [7] [µM] | IC50 [2] | IC50 [3] | IC50 [4] |
| --- | --- | --- | --- | --- | --- | --- | --- | --- | --- | --- | --- |
| Cn1c(Nc2cccc(-c3ccc(C#N)cc3)c2)cc(=O)n(O)c1=O | 0.7 | 2.3 | 3.4 | 1 | 5 | 10 |  |  |  |  |  |
| COc1cc(OC)cc(-c2cccc(Nc3cc(=O)n(O)c(=O)n3C)c2)c1 | 0.6 | 2.8 | 4 | 1.4 |  | 10 | Not Active |  |  |  |  |
| Cn1c(Nc2ccc(-c3ccc(C#N)cc3)cc2)cc(=O)n(O)c1=O | 1.1 | 2.6 | 3.7 | 1 | 3.3 | 12 |  |  |  |  |  |
| COc1cc(OC)cc(-c2ccc(Nc3cc(=O)n(O)c(=O)n3C)cc2)c1 | 1.6 | 7.2 | 9.2 | 1.8 | 6.5 | 15 |  |  |  |  |  |
| O=c1cc(Nc2ccc(-c3ccccc3)cc2)[nH]c(=O)n1O | 0.25 | 0.3 | 0.3 | 0.15 | 2 | > 25 |  |  |  |  |  |
| COc1ccccc1-c1ccccc1Oc1cc(=O)n(O)c(=O)n1C | 8.1 |  |  | 13 |  | 8 | Not Active |  | Not Active | Not Active |  |
| COc1ccccc1-c1ccc(Oc2cc(=O)n(O)c(=O)n2C)cc1 | 2.8 |  | 22 | 6.2 |  | 5 | Not Active |  | Not Active |  |  |
| Cn1c(Nc2ccc(-c3ccc(C(F)(F)F)cc3)cc2)cc(=O)n(O)c1=O | 3.6 | 8.9 | 6.6 | 2.2 |  | 10 | Not Active |  |  |  |  |
| Cn1c(Nc2cccc(-c3cncnc3)c2)cc(=O)n(O)c1=O | 1.4 | 4.1 | 3.9 | 0.9 |  | > 25 | Not Active |  |  |  |  |
| COc1ccc(-c2ccc(Oc3cc(=O)n(O)c(=O)n3C)cc2)cc1 | 1.6 | 11 | 12 | 4.7 |  | 6 | Not Active |  |  |  |  |
| Cn1c(Nc2cccc(-c3ccc(O)cc3)c2)cc(=O)n(O)c1=O | 0.75 | 3.8 | 2.7 |  | 12 |  |  |  |  |  |  |
| COc1ccc(-c2cccc(Nc3cc(=O)n(O)c(=O)n3C)c2)cc1OC | 0.5 | 2.2 | 3 | 0.9 | 5.8 | 10 |  |  |  |  |  |
| COc1cccc(-c2cccc(Oc3cc(=O)n(O)c(=O)n3C)c2)c1 | 1 | 17 | 9.4 | 3.6 |  | 5 | Not Active |  |  |  |  |
| COc1ccc(-c2cccc(Nc3cc(=O)n(O)c(=O)n3C)c2)c(OC)c1 | 1 | 2.1 | 4.2 | 1.1 | 6.3 | 6 |  |  |  |  |  |
| COc1cccc(-c2ccc(Nc3cc(=O)n(O)c(=O)n3C)cc2)c1 | 0.8 | 3.5 | 5.1 | 1.7 |  | 6 | Not Active |  |  |  |  |
